Screening results: PubChem, Broad Institute
SR-BI DiI inh – inhibitors of SR-BI mediated HDL lipid uptake, primary screen, ldlA[mSR-BI] cells, fluorescence, single point; inhibition, % at 12.5 µM; hit rate 0.96% among 320,000; ldlA[mSR-BI] CHO cells, DiI-HDL uptake fluorescence, 3 h; Scavenger receptor class B member 1 (Mus musculus), Q61009;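 active means mean replicate inhibition of at least 70% and a set share of replicates each scoring 70 or more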
Target sequence (Q61009 whole entry, looked up): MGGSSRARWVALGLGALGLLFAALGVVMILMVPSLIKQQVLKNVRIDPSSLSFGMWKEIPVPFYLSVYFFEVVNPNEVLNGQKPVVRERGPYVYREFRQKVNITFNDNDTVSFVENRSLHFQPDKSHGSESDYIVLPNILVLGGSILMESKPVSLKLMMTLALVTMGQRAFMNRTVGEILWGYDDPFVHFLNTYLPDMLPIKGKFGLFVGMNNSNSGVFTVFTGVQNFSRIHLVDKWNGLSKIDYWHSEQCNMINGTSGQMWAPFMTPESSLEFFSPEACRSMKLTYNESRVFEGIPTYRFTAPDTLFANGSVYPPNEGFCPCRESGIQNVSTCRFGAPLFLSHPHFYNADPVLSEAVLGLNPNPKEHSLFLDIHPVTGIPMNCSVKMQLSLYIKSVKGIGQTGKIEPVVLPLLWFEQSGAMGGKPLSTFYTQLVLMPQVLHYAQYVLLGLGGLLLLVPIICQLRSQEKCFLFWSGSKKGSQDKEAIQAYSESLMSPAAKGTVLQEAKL
C2C12 statin – suppressors of statin myotoxicity in C2C12 myotubes, primary screen, cell-based, single point, plate reader; C2C12 myotubes + simvastatin, ATP luminescence, 48 h; scaled: DMSO 0, geranylgeraniol control 100; rescue of ATP level, % at 7.49 µM; hit rate 0.78% among 330,000;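 active means mean ATP rescue above about 67%, or every replicate alone reaching that limit, limit read from the data, passing the limit was not always enough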;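 further: myotubes were challenged with 10 µM simvastatin during compound exposure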
SR-BI uptake up – activators of SR-BI mediated DiI-HDL uptake, primary screen, ldlA[mSR-BI] CHO cells, DiI fluorescence. 3 h; 100 = double the neutral-control signal. activation, % at 12.5 µM. hit rate 0.096% among 320,000. AID 504775, 2011;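 active means mean replicate activation of at least 60% and every replicate at or above 60%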
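Assay system: LDL receptor-deficient CHO ldlA cells overexpressing murine SR-BI / Medium: BSA-supplemented, HEPES-buffered Ham's F12, pH 7.4 / Probe or stimulus: DiI-labelled HDL at 10 µg/mL final / Timing: compound with DiI-HDL co-incubation, 3 h at 37 °C / Technique: bottom-read cell fluorescence after medium removal, ex 550/em 595 nm / Measure: HDL uptake via cellular fluorescence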
Vif inh – HIV Vif self-association inhibitors, primary screen, imaging, HEK293T, single point | HEK293T cells, Vif self-association by quenched fluorescence, 24 h | inhibition, % at 7.49 µM | hit rate 0.35% among 340,000; in the data active means inhibition above about 50%, passing the limit was not always enough
Of the large screens only hits and unclear results are named; the others gave an inactive call. Only some compounds are listed: those with a hit (about 1.7% of all), similar ones and a draw of the others.

COc1ccccc1-n1c(SCC(=O)NCc2ccc3c(c2)OCO3)nc2cc([N+](=O)[O-])ccc21	none (no result: C2C12 statin)
CCCc1sc(N/N=C/c2ccccn2)nc1-c1ccc(Br)cc1	SR-BI DiI inh 72
Cc1cc(S(=O)(=O)Nc2ccccc2C(=O)O)ccc1Cl	C2C12 statin 73
CC(=O)Nc1ccc(S(=O)(=O)NCC(=O)OCC(=O)NC23CC4CC(CC(C4)C2)C3)cc1	Vif inh 75 (no result: SR-BI DiI inh, SR-BI uptake up)
C=CCn1c(COc2cccc(C)c2)nnc1SCC(=O)c1c(N)n(C)c(=O)n(C)c1=O	none (no result: SR-BI DiI inh, SR-BI uptake up)
COc1ccc(S(=O)(=O)n2nc(OC(=O)C3CCCCC3)cc2N)cc1	C2C12 statin 106
CC(=O)N1C=CN(C(C)=O)C(c2cn(C)c3ccccc23)C1c1cn(C)c2ccccc12 (configuration not stated)	C2C12 statin 115.0
O=C(O)C1CCC(=O)N(C2CCCCC2)C1c1ccccc1Cl (configuration not stated)	none
Cc1cc(C)c2nc(NNC(=O)c3ccc(S(=O)(=O)N4CC(C)CC(C)C4)cc3)sc2c1 (configuration not stated)	SR-BI DiI inh 139
COc1ccc(NC(=O)N[C@@H]2CC[C@@H](CCNC(=O)CCN3CCCCC3)O[C@H]2CO)cc1	none (no result: SR-BI DiI inh, SR-BI uptake up, Vif inh)
C=CCOc1ccc2cccc(/C=N/NC(=O)c3cc4cc([N+](=O)[O-])ccc4s3)c2c1	SR-BI DiI inh 77
CC(C)(C)c1ccc2oc(=O)cc(-c3cccc(-c4ccc(C(F)(F)F)cc4)c3)c2c1	none
C[C@@H]1CN([C@H](C)CO)S(=O)(=O)c2ccc(-c3ccncc3)cc2O[C@@H]1CN(C)C(=O)CC1CC1	none (no result: SR-BI DiI inh, SR-BI uptake up, Vif inh)
C[C@H](CO)N1C[C@H](C)[C@H](CN(C)Cc2ccccc2)Oc2c(NS(=O)(=O)c3ccc(F)cc3)cccc2C1=O	none (no result: SR-BI DiI inh, SR-BI uptake up, Vif inh)
CCOC(=O)N1CCN(C2CC(=O)N(c3ccc(Oc4ccccc4)cc3)C2=O)CC1 (configuration not stated)	C2C12 statin 126
CC(=O)Nc1ccc(NC(=O)C2CCN(C(=O)C3CC(=O)N(c4ccc(C)cc4)C3)CC2)cc1 (configuration not stated)	none
O=C(Cc1ccc(Cl)cc1)NC1CC1	Vif inh 71
CCOC(=O)c1ccc[n+](CC(=O)Nc2cc(C(F)(F)F)ccc2Cl)c1	Vif inh 53 (no result: C2C12 statin)
O=C(N[C@@H]1C=C[C@H](CC(=O)N2CCN(c3ccccc3)CC2)O[C@H]1CO)c1ccncc1	none (no result: SR-BI DiI inh, SR-BI uptake up, Vif inh)
CCn1nc(C)c(/C=N/NC(=O)c2ccc3c(c2)c(C)c(C)n3Cc2ccccc2)c1C	SR-BI DiI inh 79 (no result: Vif inh)
COc1cc(C(=O)NC2CCCCC2)ccc1OCc1ccc(Cl)cc1Cl	SR-BI DiI inh 76 (no result: C2C12 statin)
COc1cc2ccccc2cc1C(=O)OCC(=O)N(C)c1c(N)n(Cc2ccccc2)c(=O)[nH]c1=O	none
C(=Cc1c[nH]c2ccccc12)c1ccc2ccccc2n1	none (no result: Vif inh)
Cc1ccc(NC(=O)COc2ccc(/C=C3/SC(=Nc4ccccc4)N(Cc4cccnc4)C3=O)cc2)cc1	C2C12 statin 80
COCCCNC(=O)c1c(NC(=O)C2COc3ccccc3O2)sc2c1CCCC2 (configuration not stated)	SR-BI DiI inh 76, C2C12 statin 96, Vif inh inconclusive
CCOc1ccc(N(CC(=O)Nc2c(C)n(C)n(-c3ccccc3)c2=O)S(=O)(=O)c2ccc(F)cc2)cc1	none
C[C@@H]1CN([C@@H](C)CO)C(=O)c2cc(NC(=O)CCN3CCOCC3)ccc2O[C@H]1CN(C)Cc1ccccc1	none (no result: SR-BI DiI inh, SR-BI uptake up, Vif inh)
COCC#Cc1cnc2c(c1)C(=O)N([C@H](C)CO)C[C@@H](C)[C@H](CN(C)C(=O)c1cccc(F)c1)O2	none (no result: SR-BI DiI inh, SR-BI uptake up, Vif inh)
O=C(NCCCN1CCC(Cc2ccccc2)CC1)C1CCN(S(=O)(=O)N2CCOCC2)CC1	C2C12 statin 90.0
O=C(NCCCCNC(=O)c1ccccc1F)c1ccccc1F	SR-BI DiI inh 75
COc1ccc(-n2nc3cc(N)c(Br)cc3n2)cc1	none
Cc1cccc2sc(NNC(=O)c3ccc(S(=O)(=O)N4CC(C)CC(C)C4)cc3)nc12 (configuration not stated)	SR-BI DiI inh 131
COc1ccc([C@H]2/C=C\CN(Cc3ccc(N(C)C)cc3)[C@@H](C)C(=O)N2Cc2ccc(F)cc2)cc1	none
CCOc1ccc(NC(=O)COc2ccc(-n3cnnn3)cc2)cc1	none
O=C1C[C@@H]2c3c(cccc3CN1Cc1ccccc1Cl)C[C@@H](O)[C@H]2O	none
O=C(Cc1ccc(Cl)cc1Cl)NC1CCCCCC1	none (no result: SR-BI DiI inh, SR-BI uptake up)
CC(OC(=O)c1ccccc1NS(=O)(=O)c1cccc(N)c1)C(=O)N(C)Cc1ccccc1 (configuration not stated)	C2C12 statin 86
C[C@H](CO)N1C[C@H](C)[C@H](CN(C)C(=O)Nc2ccc(F)cc2)Oc2ccc(NC(=O)Cc3ccccc3)cc2C1=O	none (no result: SR-BI DiI inh, SR-BI uptake up, Vif inh)
CC(=O)Nc1ccc(C(=O)OCC(=O)N(c2ccccc2)C2CCCCC2)cc1	none
CC1=CCC(C(=O)O)C(C(=O)Nc2cccnc2)C1 (configuration not stated)	Vif inh 51 (no result: C2C12 statin)
COc1ccccc1CNC(=O)C[C@H]1CC[C@@H]2[C@H](COC[C@H](O)CN2C(=O)Nc2ccc(C(F)(F)F)cc2)O1	none (no result: SR-BI DiI inh, SR-BI uptake up, Vif inh)
C[C@@H]1CN([C@@H](C)CO)C(=O)c2cc(-c3cncnc3)cnc2O[C@@H]1CN(C)C(=O)CN1CCOCC1	none (no result: SR-BI DiI inh, SR-BI uptake up, Vif inh)
CCOc1ccc(OCCn2nnc3ccccc3c2=O)cc1	SR-BI uptake up 152 (no result: C2C12 statin)
Cc1nc2c(-c3ccc(F)cc3)c(C)nn2c(C)c1CCC(=O)NC(C)CCc1ccco1 (configuration not stated)	none (no result: Vif inh)
CC(C)(C)OC(=O)N(Cc1ccccc1)Cc1cccc(OCc2cccc(NC(=O)c3ccccc3)c2)c1	SR-BI DiI inh 73 (no result: Vif inh)
O=C(COc1ccccc1F)NCCc1ccc2c(c1)OCCO2	C2C12 statin 126
COc1ccc(Cl)cc1NC(=O)CN(C)CC(=O)Nc1ccccc1N1CCOCC1	SR-BI DiI inh 77.8 (no result: C2C12 statin)
CCCCSc1nn[nH]n1	Vif inh 52
O=C(CCS(=O)(=O)c1ccccc1)Nc1ncc([N+](=O)[O-])s1	C2C12 statin 75
COc1ccc(-c2cc(N)n(S(=O)(=O)c3c(F)c(F)c(F)c(F)c3F)n2)cc1OC	Vif inh 59
O=C(CCCC(=O)NN=Cc1ccc(Cl)cc1Cl)NN=Cc1ccc(Cl)cc1Cl	SR-BI DiI inh 96.1
COCCC(=O)NC12CC3CC(CC(C3)C1)C2	none
CCCc1cn(CC[C@@H]2CC[C@H](NC(=O)Nc3ccccc3F)[C@@H](CO)O2)nn1	none (no result: SR-BI DiI inh, SR-BI uptake up, Vif inh)
N#Cc1ccc(NC(=O)Nc2ccc(Oc3ccc(NC(=O)Nc4ccc(C#N)cc4)cc3)cc2)cc1	SR-BI DiI inh 87
C[C@H](CO)N1C[C@H](C)[C@H](CN(C)C(=O)Nc2ccccc2)Oc2ccc(NC(=O)Cc3ccccc3)cc2C1=O	none (no result: SR-BI DiI inh, SR-BI uptake up, Vif inh)
